PMC6989572 (Clinical Drug Investigation, 2019)
Read-outs that look alike come from different tables or passages of the source.

Tests used:
[1] = Safety assessment; type: in vivo, Japanese subjects (human); conditions: single oral 150 mg
How it was run: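 After an overnight fast, a single oral 150 mg tablet was given. Monitoring covered TEAEs, supine BP and pulse, axillary temperature, haematology, biochemistry, urinalysis and 12-lead ECG up to 7 days post-dose, with follow-up 7 (± 2) days after discharge. TEAEs were coded in MedDRA v17.1. The investigator assigned causality and graded severity by CTCAE v4.0.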

[2] = type: in vivo, Japanese subjects (human); conditions: single oral 150 mg; for Tmax: both, human, plasma, po, 150 mg, median tmax
How it was run: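 Renal groups by eGFR from the Japanese creatinine equation. Overnight-fasted subjects received one 150 mg tablet with 150 mL water on Day 1 morning, with no water from 1 h before to 1 h after. Blood was drawn predose, then 0.25–12 h and at 24, 36, 48, 60 and 72 h. Plasma (25 µL) was assayed by validated LC–MS/MS (LLOQ 0.25 ng/mL; linear 0.25–500 ng/mL). AUCinf was regressed on eGFR as a fixed effect.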

[3] = cited from earlier work; for mean urinary excretion: healthy volunteers
[4] = cited from earlier work

| Compound | death, serious TEAE or TEAE leading to withdrawal of treatment ([1]; all 31 subjects) | ECG results ([1]; all subjects, day of admission and post-dose time points) | intensity of TEAEs ([1]; both TEAEs (headache, ALT increased)) | vital sign measurements, mean changes from baseline [1] | Tmax ([2]; across the renal function groups, fasting conditions) | Tmax ([2]; renal impairment groups, fasting) | linear regression of AUCinf, CL/F and eGFR across the renal function groups [2] | mean urinary excretion ([3]; after 2 weeks of multiple dosing) | median tmax ([3]; healthy subjects, fed conditions) | mean urinary excretion ([3]; single oral dose) | AUC increase compared with subjects with normal renal function ([4]; mild renal impairment) | Cmax increase compared with subjects with normal renal function ([4]; mild renal impairment) | AUC increase compared with subjects with normal renal function ([4]; moderate renal impairment) | Cmax increase compared with subjects with normal renal function ([4]; moderate renal impairment) | AUC increase compared with subjects with normal renal function ([4]; severe renal impairment) | Cmax increase compared with subjects with normal renal function ([4]; severe renal impairment) |
| --- | --- | --- | --- | --- | --- | --- | --- | --- | --- | --- | --- | --- | --- | --- | --- | --- |
| NC(=O)c1cnc2[nH]ccc2c1N[C@@H]1[C@@H]2CC3C[C@H]1C[C@@](O)(C3)C2 [Peficitinib] | No death, serious TEAE or TEAE leading to withdrawal of treatment was reported | normal | mild | No clinically significant mean changes from baseline | 1.5 to 1.75 h | 1.5 h | no statistically significant slopes | 15–17% | 4 h | 9–15 % of dose |  |  |  |  |  |  |
| CCS(=O)(=O)N1CC(CC#N)(n2cc(-c3ncnc4[nH]ccc34)cn2)C1 [baricitinib] |  |  |  |  |  |  |  |  |  |  | 1.41 fold | 1.16 fold | 2.22 fold | 1.46 fold | 4.05 fold | 1.40 fold |
